Bioassay records: PubChem, Broad Institute
E-selectin induc: E-selectin induction in HUVECs, primary screen, imaging, HUVEC, immunofluorescence imaging, single point | P16581 | normalized: neutral wells 0, TNF-alpha wells 100 | activation, % at 7.58 µM | 260,000 compounds, 0.37% hits;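 active = mean E-selectin-positive cell signal at least 10% of the positive control, reached in at least 60% of replicates, without over 20% cell loss; inconclusive = no rule given, readout overlaps actives, possibly toxicity-flagged; inactive = the rest, including those meeting only one limit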
Target sequence (P16581 whole entry, looked up): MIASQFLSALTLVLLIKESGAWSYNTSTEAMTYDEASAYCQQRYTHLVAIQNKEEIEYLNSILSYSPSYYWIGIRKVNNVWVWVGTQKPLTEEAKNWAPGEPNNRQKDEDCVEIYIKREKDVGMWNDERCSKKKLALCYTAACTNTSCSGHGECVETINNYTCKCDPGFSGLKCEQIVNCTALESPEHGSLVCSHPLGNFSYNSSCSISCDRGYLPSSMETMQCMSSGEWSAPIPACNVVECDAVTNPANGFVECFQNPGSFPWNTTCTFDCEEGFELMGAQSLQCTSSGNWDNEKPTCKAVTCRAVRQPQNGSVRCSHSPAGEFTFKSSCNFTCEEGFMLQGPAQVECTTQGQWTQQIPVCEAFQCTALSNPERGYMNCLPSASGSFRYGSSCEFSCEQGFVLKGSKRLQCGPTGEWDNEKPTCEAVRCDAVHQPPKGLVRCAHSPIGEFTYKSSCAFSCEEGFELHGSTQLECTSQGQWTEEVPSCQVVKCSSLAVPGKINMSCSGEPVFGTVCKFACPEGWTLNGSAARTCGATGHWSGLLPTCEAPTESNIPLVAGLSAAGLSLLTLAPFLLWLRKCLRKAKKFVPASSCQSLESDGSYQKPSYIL
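Test system: HUVEC | Signal: Immunofluorescence imaging | Read-out: Percent E-selectin-positive cells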
RAD54 inh: inhibitors of human RAD54 branch migration, primary screen, biochemical, fluorescence, single point | DNA repair and recombination protein RAD54-like (Homo sapiens), Q92698 | RAD54 Holliday junction branch migration, FAM/BHQ fluorescence | inhibition, % at 10.4 µM | 360,000 compounds, 0.14% hits | AID 602329, 2012;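 active = mean normalized replicate activity at least 40 and at least half of replicates scoring 40 or more; inconclusive = only one of the two criteria met; inactive = mean below 40 and under half of replicates reaching 40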;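 also: 0% = median of neutral control wells and 100% = median of positive control wells; inhibitors cause a drop in the FAM fluorescence signal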
RAD52 inh: RAD52 DNA annealing inhibitors, primary screen, biochemical, FRET, single point, set 2. DNA repair protein RAD52 homolog (Homo sapiens), P43351. recombinant RAD52 DNA annealing, FRET fluorescence. inhibition, % at 18.7 µM. 360,000 compounds, 0.46% hits. AID 651710, 2012;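 active = every replicate showing at least 50% inhibition; inconclusive = mean inhibition at least 50% but not in every replicate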
MLL AF4-AF9 inh: inhibitors of AF4 peptide binding to AF9, primary screen, biochemical, AlphaScreen, biotin-AF4 peptide, FLAG-AF9, single point; AID 651704, 2012; inhibition, % at 10 µM; 350,000 compounds, 0.47% hits;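 active = every replicate reaching a set inhibition limit, whatever the replicate mean, cut at about 25% in these data; inconclusive = mean inhibition reaches that limit but some replicates miss it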;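 also: 0% = plate neutral control median and 100% = total signal loss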
Ecoli rRNA inh: reduced GFP signal of wild-type E. coli, primary screen, bacterial rRNA inhibitor project, GFP/RFP fluorescence, OD600, single point | E. coli WT GFP vs humanized-ribosome RFP mutants, 24 h; hits give low values; DMSO median 0, no signal -100 | GFP signal change (wild-type ribosome), % (concentration not given with the values) | 350,000 compounds, 1.6% hits;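 active = significant combined selectivity score with lowered wild-type GFP, culture density cut under 30%, mutant RFP and density less affected; inactive = any of these conditions unmet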
INS-1E GSIS act: GLuc luminescence reporter in INS-1E cells, primary screen for activators of glucose-dependent secretion of insulin; INS-1E GLuc reporter insulin secretion, 2-3 h; activation, % at 16.6 µM; 370,000 compounds, 0.61% hits; AID 743287, 2014;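 active = lowest replicate activation of at least 40%, so every replicate reaches that level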;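 also: 0% = median of neutral control wells and 100% = median of IBMX positive control wells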
* marks the source's active call; other numbers are inactive results; i = inactive; ? = inconclusive; . = not tested or not shown. Most compounds without a hit are left out; they make up all but 2.6% or so of the library.

SMILES	E-selectin induc	RAD54 inh	RAD52 inh	MLL AF4-AF9 inh	Ecoli rRNA inh	INS-1E GSIS act
CN1CCN(c2cccc3c2C(=O)c2ccccc2C3=O)CC1	0	79*	26	18	-11	9
CN1CCN(c2ccc([N+](=O)[O-])c(N/N=C3\CN4CCC3CC4)c2)CC1	-1	70*	.	.	.	.
CCCCC(=O)N/N=C/c1c(O)n(Cc2ccc(F)cc2)c(=O)[nH]c1=O	?	.	-114	-1	-27*	.
OC[C@@H]1[C@@H]2c3ccccc3NC[C@@H]2N1Cc1cccnc1	0	0	-11	-3	0	-9
CN1/C(=C\C=C2C(=O)NC(=O)NC2=O)C(C)(C)c2ccccc21	.	.	-404	-2	21	-3
CCOC(=O)[C@@H]1[C@@H]2NC(=S)N(C)[C@@]1(COCc1ccc(OC)cc1)Oc1ccccc12	.	-4	22	6	.	.
O=C(Cc1ccccn1)N1CCCCN2[C@H](CO)[C@@H](c3ccc(C#Cc4ccccc4)cc3)[C@@H]2C1	-1	0	-50	-2	-59	4
CCOC(=O)[C@@H]1[C@@H]2NC(=O)N(C)[C@@]1(C)Oc1ccccc12	.	-1	5	-4	.	.
CS(=O)(=O)c1ccc(C2=C(CNC(=O)c3ccc([N+](=O)[O-])cc3)[C@H]3CC[C@@H](C2)N3Cc2ccccc2)cc1	-1	5	-10	10	-5	-18
CCN1/C(=C/C=C/C2=[N+](CC)c3ccccc3C2(C)C)C(C)(C)c2ccccc21	131*	i	i	3	103	-56
O=C(NCC1=C(c2cccc3ccccc23)C[C@@H]2CC[C@H]1N2Cc1ccco1)c1ccc([N+](=O)[O-])cc1	0	1	28	25*	-8	-12
COc1ccc2[nH]c(C)c(CCNCc3cn(C)c4ccccc34)c2c1	-2	.	34	51*	12	-27
CCOc1ccc(-c2cc(C)[n+](CCN3CCOCC3)c(-c3ccc(OCC)cc3)c2)cc1	0	.	11	.	-53*	-2
CC1CCC(C(C)C)C(OC(=O)Cn2c(COc3ccccc3)[n+](C)c3ccccc32)C1 (stereo not drawn)	0	29	36	25*	-51	154*
CS(=O)(=O)N1C[C@@H]2C(c3ccc(Br)cc3)[C@H](C1)N2CC1CC1 (stereo partly drawn)	.	.	.	.	-4	3
COC(=O)[C@H]1[C@H](CO)[C@H]2Cn3c(ccc(-c4ccccc4F)c3=O)[C@@H]1N2Cc1ccncc1	0	6	123*	-1	-2	5
Cc1ccc(C(=O)N[C@@H](C)CN2C3=NC[C@@H](Cc4ccccc4)N3C[C@H]2Cc2ccc(O)cc2)cc1Br	0	.	31	27*	-54	-53
COc1ccc(-n2c(/C=C/c3ccc(O)c(O)c3)nc3ccccc3c2=O)cc1	.	-9	-46	10	-21*	-11
Cc1c(N=Nc2c(O)n(-c3ccc(Br)cc3)c(=O)[nH]c2=O)c(=O)n(-c2ccccc2)n1C	.	2	-25	0	-35*	12
C[n+]1c2ccccc2nc2ccc(NCCO)cc21	.	75*	-38	6	-1	3
COc1cccc(-c2sc3ccccc3c2-c2ccc(OCCN3CCOCC3)cc2)c1	0	1	33	10	11	17
c1cc(-c2ccc(C3[C@H]4CNC[C@@H]3N4CC3CC3)cc2)ccn1 (stereo partly drawn)	1	.	14	38*	6	15
O=C(O)[C@H]1[C@H](CO)[C@H]2Cn3c(ccc(-c4ccccc4)c3=O)[C@@H]1N2C(=O)C1CCCCC1	0	2	-6	-1	2	1
CCNc1cc(N2CCN(C)CC2)ccc1[N+](=O)[O-]	.	14	-9	1	-12	-5
COc1cc(/C=C/c2nc3ccccc3c(=O)n2-c2ccc(O)cc2)ccc1O	0	-7	-25	5	-1	-14
SMILES	E-selectin induc	RAD54 inh	RAD52 inh	MLL AF4-AF9 inh	Ecoli rRNA inh	INS-1E GSIS act
CC(C)NC(=O)N1[C@@H]2c3ccc(-c4cccc(C(=O)N(C)C)c4)c(=O)n3C[C@H]1[C@H](CO)[C@H]2C(=O)O	0	-6	3	-1	2	18
CNc1ccc2nc3ccccc3[n+](C)c2c1	0	98*	-130	9	-13	-34
c1cncc(-c2ccc(C3[C@H]4CNC[C@@H]3N4CC3CC3)cc2)c1 (stereo partly drawn)	0	.	.	.	3	14
CN1C[C@@H]2N[C@H](C1)C2c1ccc(Br)cc1 (stereo partly drawn)	.	.	.	.	1	-6
Cc1cccn2c(=O)c3c(nc12)N1CCc2ccccc2C1C1(C3)C(=O)NC(=O)N(C)C1=O (stereo not drawn)	.	-3	.	.	.	1
CCN(CC)P(=O)(Oc1ccccc1)Oc1ccccc1	0	-11	-15	-1	-32*	-3
CCCC[N+]12CCC(CC1)C(C(O)(c1ccccc1)c1ccccc1)C2 (stereo not drawn)	53*	.	-18	1	2	-4
O=C(Cc1cccnc1)N1CCCCN2[C@H](CO)[C@@H](c3ccc(/C=C/c4ccccc4)cc3)[C@H]2C1	-1	-6	-25	27*	-59	-15
O=C(O)[C@@H]1[C@@H](CO)[C@@H]2Cn3c(ccc(-c4ccncc4)c3=O)[C@H]1N2C(=O)C1CC1	0	.	.	.	4	4
Cc1cccn2c(=O)c3c(nc12)N1CCCCCC1C1(C3)C(=O)N(C)C(=O)N(C)C1=O (stereo not drawn)	55*	2	-39	2	16	0
CC(=O)N1C[C@@H]2N[C@H](C1)C2c1ccccc1 (stereo partly drawn)	.	.	.	.	0	-2
O=C(Cc1cccnc1)N1CCCCN2[C@H](CO)[C@H](c3ccc(/C=C/c4ccccc4)cc3)[C@H]2C1	-1	-3	-23	16	-22	-12
CCOC(=O)N1CCC(NC(=O)CCc2nc(C3=CCN(C)CC3)no2)CC1	-2	-13	-5	33*	9	1
CC1=C2C[C@H]3[C@@H](CC=C4C[C@@H](O)CC[C@@]43C)[C@@H]2CC[C@]12O[C@@H]1C[C@H](C)CN[C@@H]1C2C (stereo partly drawn)	.	.	-2	-1	.	.
O=P(NC(c1ccccc1)c1ccccc1)(Oc1ccccc1)Oc1ccccc1	.	-7	.	.	.	40*
Cc1[nH]c2ccccc2c1CCNCc1cccnc1	.	-4	-3	18	7	48*
